Measured values: ChEMBL document CHEMBL1123010, “Nucleosides. 133. Synthesis of 5-alkenyl-1-(2-deoxy-2-fluoro-beta-D-arabinofuranosyl)cytosines and related pyrimidine nucleosides as potential antiviral agents” (J Med Chem, 1985)

Assays:
[1] = test system: Human alphaherpesvirus 2; assay: Antiviral activity against herpes simplex type-2 expressed as ED90; assay type: functional
Method in brief: (§1)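 Plaque reduction in confluent mycoplasma-free Vero cells infected with HSV-1 strain F or HSV-2 strain G (about 100 plaques/well), rocked 1 h, inoculum removed, PBS (pH 7.2) wash. Five or more drug concentrations in maintenance medium with 0.1% pooled human globulin, in replicate.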

[2] = molecular target: T1, Thymidine kinase (Human herpesvirus 2) (UniProt Q6L709); assay: Effect on thymidine kinase in the herpes simplex type-2 infected cells; assay type: functional; set-up: concentration or dose not given beside the values
T1 sequence (whole entry): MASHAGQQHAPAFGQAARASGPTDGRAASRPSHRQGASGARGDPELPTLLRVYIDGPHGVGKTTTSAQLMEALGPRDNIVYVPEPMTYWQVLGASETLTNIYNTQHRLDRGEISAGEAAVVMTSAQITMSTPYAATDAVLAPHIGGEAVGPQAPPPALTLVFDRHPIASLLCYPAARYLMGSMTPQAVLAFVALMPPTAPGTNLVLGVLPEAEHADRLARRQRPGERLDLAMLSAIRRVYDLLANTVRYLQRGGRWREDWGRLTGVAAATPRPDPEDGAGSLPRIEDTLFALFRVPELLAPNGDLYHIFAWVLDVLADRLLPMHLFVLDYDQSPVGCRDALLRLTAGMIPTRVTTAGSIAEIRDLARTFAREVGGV

[3] = test system: Human alphaherpesvirus 1; assay: Antiviral activity against herpes simplex type-1 expressed as ED50; assay type: functional; details: read-out: ED50 (the source's name); method in brief: as §1
[4] = test system: Human alphaherpesvirus 1; assay: Antiviral activity against herpes simplex type-1 expressed as ED90; assay type: functional; method in brief: as §1
[5] = test system: Vero; assay: Cytotoxic activity against vero cells was evaluated.; assay type: functional; details: Chlorocebus sabaeus, read-out: ID50 (the source's name)
Method in brief: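 Drug toxicity measured in rapidly dividing Vero cells over 3 days; 50% inhibitory dose (ID50) derived by linear regression analysis.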

[6] = test system: Human alphaherpesvirus 1 (HSV-1); assay: Ratio of ID50/ID90 in HSV-1 in fected cells; assay type: ADME, organism-based; details: human alphaherpesvirus 1, HSV-1 infected cells; read-out: Therapeutic index
Method in brief: (§2)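 Ratio of two measurements. ID50 came from 3-day growth of rapidly dividing Vero cells, by linear regression. ED90 came from plaque reduction in confluent Vero cells infected with HSV-1 strain F or HSV-2 strain G (about 100 plaques/well). After 1 h adsorption, compounds were added at ≥5 concentrations in medium with 0.1% human globulin. Plaques grew 48 h, then were formalin-fixed, crystal-violet-stained and counted; regression was against log concentration.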

[7] = test system: Human alphaherpesvirus 2; assay: Antiviral activity against herpes simplex type-2 expressed as ED50; assay type: functional; details: read-out: ED50 (the source's name); method in brief: as §1
[8] = test system: Human alphaherpesvirus 2 (HSV-2); assay: Ratio of ID50/ID90 in HSV-2 infected cells; assay type: ADME, organism-based; details: human alphaherpesvirus 2, HSV-2 infected cells; read-out: Therapeutic index; method in brief: as §2
[9] = test system: P815; assay: In vitro inhibitory activity against P815/0 cell line; assay type: functional; details: Mus musculus, read-out: ID50 (the source's name)
Method in brief: (§3)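 Mouse leukemia cells (L1210/0, P815/0, P815/Ara-C) at 4×10^4 cells/mL in McCoy's 5A with 15% fetal calf serum, nucleoside added as 20-fold concentrate; 96 h at 37 °C in 5% CO2. Cells Coulter-counted, percent growth inhibition and 50% growth-inhibiting concentration calculated.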

[10] = test system: P815; assay: In vitro inhibitory activity against P815/ara-C cell line; assay type: functional; details: Mus musculus, read-out: ID50 (the source's name); method in brief: as §3
[11] = test system: L1210; assay: In vitro inhibitory activity against L1212/0 cell line; assay type: functional; details: Mus musculus, read-out: ID50 (the source's name); method in brief: as §3
[12] = test system: Human alphaherpesvirus 1 (HSV-1); assay: Ratio of ID50/ID90 in HSV-1 infected cells; assay type: ADME, organism-based; details: human alphaherpesvirus 1, HSV-1 infected cells; read-out: Therapeutic index; method in brief: as §2
[13] = test system: Human alphaherpesvirus 1; assay: Effect of compound on thymidine kinase in the herpes simplex type-2 infected cells; assay type: functional, Human alphaherpesvirus 2
[14] = test system: Human alphaherpesvirus 2 (HSV-2); assay: (§4) Ratio of ID50/ID90 in HSV-2; assay type: ADME, organism-based; details: human alphaherpesvirus 2, in vivo; method in brief: as §2
[15] = test system: Human alphaherpesvirus 1 (HSV-1); assay: (§5) Ratio of ID50/ID90 in HSV-1; assay type: ADME, organism-based; details: human alphaherpesvirus 1, in vivo; method in brief: as §2
[16] = as §4; assay type: functional
[17] = as §5; assay type: functional

Row | SMILES | ED90 [1] [µM] | Control [2] [%] | EC50 [3] [nM] | ED90 [4] [µM] | IC50 [5] [µM] | selectivity ratio [6] | EC50 [7] [nM] | selectivity ratio [8] | IC50 [9] [µM] | IC50 [10] [µM] | IC50 [11] [µM] | selectivity ratio [12] | Control [13] [%] | selectivity ratio [14] | selectivity ratio [15] | Therapeutic index [16] | Therapeutic index [17]
1 | Cc1cn([C@@H]2O[C@H](CO)[C@@H](O)[C@@H]2F)c(=O)nc1N | 0.1 | 110 | 6 | 0.048 | 1.5 | 31 | 26 | 15 |  |  |  |  |  |  |  |  | 
2 | C[Si](C)(C)C#Cc1cn([C@@H]2O[C@H](CO)[C@@H](O)[C@@H]2F)c(=O)[nH]c1=O | 32.1 | 95.8 | 5700 | 39.5 | 17.1 |  | 5100 | 0.5 | 9.8 | 107 | 17.8 | 0.4 |  |  |  |  | 
3 | O=c1[nH]c(=O)n([C@@H]2O[C@H](CO)[C@@H](O)[C@@H]2F)cc1/C=C/Cl | 5.5 | 106 | 59 | 0.7 | 159 |  | 520 | 29 |  |  |  | 227 |  |  |  |  | 
4 | C#Cc1cn([C@@H]2O[C@H](CO)[C@@H](O)[C@@H]2F)c(=O)nc1N | 6 | 86.3 | 2100 | 7.5 | 30 |  | 640 | 5 | 52.1 | > 300 | 10.1 | 4 |  |  |  |  | 
5 | CCOC(=O)/C=C/c1cn([C@@H]2O[C@H](CO)[C@@H](O)[C@@H]2F)c(=O)nc1N | >100 |  | > 100000 | >100 | 126 |  | > 100000 |  |  |  |  |  | 107 |  |  |  | 
6 | Nc1nc(=O)n([C@@H]2O[C@H](CO)[C@@H](O)[C@@H]2F)cc1/C=C/C(=O)[O-].[Na+] | >100 | 111 | > 100000 | >100 | > 200 |  | > 100000 |  |  |  |  |  |  |  |  |  | 
7 | C=Cc1cn([C@@H]2O[C@H](CO)[C@@H](O)[C@@H]2F)c(=O)[nH]c1=O | 0.56 | 109 | 9 | 0.043 | 10.8 |  | 90 | 19 | 20.8 | 32.8 | 29 | 251 |  |  |  |  | 
8 | C=Cc1cn([C@@H]2O[C@H](CO)[C@@H](O)[C@@H]2F)c(=O)nc1N | 0.59 | 111 | 25 | 0.4 | 41 |  | 62 | 70 | 23.8 | > 300 | 10.7 | 103 |  |  |  |  | 
9 | O=c1[nH]c(=O)n([C@@H]2O[C@H](CO)[C@@H](O)[C@@H]2F)cc1/C=C/Br | 0.73 | 86 | 67 | 0.47 | 101 |  | 130 | 138 |  |  |  | 216 |  |  |  |  | 
10 | Nc1nc(=O)n([C@@H]2O[C@H](CO)[C@@H](O)[C@@H]2F)cc1/C=C/I | 2.3 | 101 | 88 | 0.74 | > 200 |  | 27 |  |  |  |  |  |  | > 87 | > 270 |  | 
11 | O=c1[nH]c(=O)n([C@@H]2O[C@H](CO)[C@@H](O)[C@@H]2F)cc1/C=C/I | 0.84 | 96.2 | 37 | 0.11 | 56 |  | 150 | 67 |  |  |  | 509 |  |  |  |  | 
12 | Cc1cn([C@@H]2O[C@H](CO)[C@@H](O)[C@@H]2F)c(=O)[nH]c1=O [5-METHYL-2'-FLUOROARAURACIL] | 0.09 | 94.1 | 10 | 0.042 | 2.8 |  | 23 |  | 0.98 | 12.4 | 2.95 |  |  |  |  |  | 
13 | C#Cc1cn([C@@H]2O[C@H](CO)[C@@H](O)[C@@H]2F)c(=O)[nH]c1=O | 7.9 | 90.8 | 1900 | 46.6 | 62 |  | 3000 | 8 | 20.4 | 84.7 | 23.5 | 1.3 |  |  |  |  | 
14 | Nc1nc(=O)n([C@@H]2O[C@H](CO)[C@@H](O)[C@@H]2F)cc1/C=C/Br | 4.5 | 104 | 68 | 0.52 | 23 |  | 37 |  |  |  |  |  |  |  |  | 5 | 44
15 | O=c1[nH]c(=O)n([C@H]2C[C@H](O)[C@@H](CO)O2)cc1/C=C/Br [BRIVUDINE] | 17 | 110 | 19 | 0.062 | 191 |  | 230 | 11 |  |  |  | 3080 |  |  |  |  | 
16 | CCc1cn([C@@H]2O[C@H](CO)[C@@H](O)[C@@H]2F)c(=O)nc1N | 4.9 | 101 | 35 | 0.57 | 143 |  | 320 | 29 |  |  |  | 251 |  |  |  |  | 
